Assay results of several laboratories.
Lines come from different studies, so protocols differ.
Target: Serine/threonine-protein kinase Nek3 (NEK3, Homo sapiens, UniProt P51956)
Sequence (P51956 1-506, as in one of the studies): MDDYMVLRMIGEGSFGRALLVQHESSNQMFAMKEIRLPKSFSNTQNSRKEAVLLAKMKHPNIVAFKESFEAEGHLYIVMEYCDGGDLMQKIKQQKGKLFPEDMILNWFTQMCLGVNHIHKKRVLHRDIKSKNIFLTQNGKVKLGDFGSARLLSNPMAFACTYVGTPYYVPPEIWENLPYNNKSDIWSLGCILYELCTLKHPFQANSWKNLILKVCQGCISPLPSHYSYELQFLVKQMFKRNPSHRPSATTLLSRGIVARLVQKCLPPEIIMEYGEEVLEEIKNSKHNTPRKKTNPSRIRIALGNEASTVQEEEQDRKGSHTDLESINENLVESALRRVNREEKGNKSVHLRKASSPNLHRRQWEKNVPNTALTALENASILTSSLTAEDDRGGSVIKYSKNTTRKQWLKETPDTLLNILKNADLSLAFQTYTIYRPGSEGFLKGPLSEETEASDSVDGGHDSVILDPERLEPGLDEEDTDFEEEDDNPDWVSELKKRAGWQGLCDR

| SMILES | test | conditions | quantity | result |
| --- | --- | --- | --- | --- |
| C=CC(=O)N1CCC([C@@H]2CCNc3c(C(N)=O)c(-c4ccc(Oc5ccccc5)cc4)nn32)CC1 | enzyme activity, inhibitor | 1 µM | inhibition | 44% |
| C1=C/COCc2cc(ccc2OCCN2CCCC2)Nc2nccc(n2)-c2cccc(c2)COC/1 | binding | 0.1 µM | remaining binding | 82% |
| CC(C)S(=O)(=O)c1ccc2nccc(Nc3ccc4sc(C5CCCC5)nc4c3)c2c1 | enzyme activity, inhibitor | 1 µM | activity vs control | 111% |
| C=CC(=O)N1CCC[C@@H](n2nc(-c3ccc(Oc4ccccc4)cc3)c3c(N)ncnc32)C1 | enzyme activity, inhibitor | 1 µM | inhibition | 5% |
| Cc1ccc(NC(=O)c2ccnc(C(F)(F)F)c2)cc1-c1cc(OCCO)nc(N2CCOCC2)c1 | binding | 1 µM | remaining binding | 95% |
| Cc1cc(O)c(-c2ccc([C@@H](C)CN(C)C)cc2)c2c1[nH]c(=O)c1sccc12 | enzyme activity, inhibitor | 0.1 µM | inhibition | -5.15% |
| CCCCC(=O)Nc1ccc(-c2ccc3ncn(CCC)c(=O)c3c2)cn1 | binding, competition with immobilised ligand | 0.5 µM | remaining binding | 87% |
| CN1CCN(C(=O)c2ccc(NC(=O)Nc3ccc(N(C)c4ccnc(Nc5ccc(CS(C)(=O)=O)cc5)n4)cc3)cc2)CC1 | binding | 1 µM | remaining binding | 66% |
